KCNQ1 pot: potentiators or activators of KCNQ1 channel, primary screen, cell-based, thallium flux, high-throughput; Potassium voltage-gated channel subfamily KQT member 1 (Homo sapiens), P51787; CHO-K1 KCNQ1, thallium flux FluxOR fluorescence; hits give high values; B-score at 10 µM; actives 0.35% (n = 310,000);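 active = fluorescence ratio B-score, a plate-corrected score, at least three library SD, with initial intensity B-score within 5 SD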
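Doses: Single concentration per compound, DMSO matched to controls | Test system: KCNQ1-transfected CHO-K1 cells | Timing: 90 min dye loading and 20 min compound exposure, both at room temperature | Measured by: Kinetic FluxOR thallium fluorescence, 10-s 1-Hz baseline, 110-s post-stimulus read | Medium: Assay buffer with matched DMSO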
KCNK9 block: KCNK9 potassium channel inhibitors, primary screen, HEK293 cells, thallium flux. FluxOR thallium flux fluorescence; hits give low values. Potassium channel subfamily K member 9 (Homo sapiens), Q9NPC2. actives 1.2% (n = 310,000). AID 488922, 2010. B-score at 10 µM;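 active = ratio B-score over 3 SD below the library mean, with starting fluorescence within 5 SD of its mean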;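 note: negative B-score means less thallium flux so channel inhibition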
hERG protect: hERG rescue from dofetilide block, primary screen, cell-based, CHO-hERG, FluxOR thallium flux, dofetilide IC70. Voltage-gated inwardly rectifying potassium channel KCNH2 (Homo sapiens), Q12809. dofetilide IC70 present. activation (rescue from dofetilide block), less the hit threshold, % at 10 µM. actives 0.51% (n = 310,000);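 active = activation above the mean of controls blocked by dofetilide plus 5 SD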;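 note: thallium influx through hERG after potassium depolarization seen as dye fluorescence rise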
Kir21 block: inhibitors of mouse Kir2.1 inward-rectifier potassium channel; HEK293-Kir2.1, FluxOR thallium flux fluorescence; hits give low values; B-score at 10 µM; actives 0.85% (n = 310,000);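 active = fluorescence ratio B-score at or below minus 3 SD of library scores, with starting-brightness B-score within 2 SD, cut at about -4.2 in these data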;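 note: channel flux triggered by added potassium and thallium sulfate stimulus; B-score of peak minus minimum fluorescence over baseline after thallium stimulus; more negative B-score means stronger Kir2.1 block with less thallium influx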
Target sequence (P35561 whole entry, looked up): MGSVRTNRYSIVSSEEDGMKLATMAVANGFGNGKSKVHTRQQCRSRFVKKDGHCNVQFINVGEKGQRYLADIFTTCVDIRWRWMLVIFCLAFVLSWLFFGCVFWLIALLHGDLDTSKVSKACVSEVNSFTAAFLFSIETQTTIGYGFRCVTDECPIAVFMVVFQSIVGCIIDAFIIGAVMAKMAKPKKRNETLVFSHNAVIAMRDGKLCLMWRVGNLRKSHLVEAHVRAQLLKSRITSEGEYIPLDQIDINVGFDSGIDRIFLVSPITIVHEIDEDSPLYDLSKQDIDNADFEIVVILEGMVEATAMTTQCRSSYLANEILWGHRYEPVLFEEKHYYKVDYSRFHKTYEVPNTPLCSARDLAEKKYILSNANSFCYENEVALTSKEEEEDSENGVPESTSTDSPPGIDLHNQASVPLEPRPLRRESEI
KCNQ1 block: inhibitors of human KCNQ1 channel, primary screen, cell-based, thallium flux, high-throughput; Potassium voltage-gated channel subfamily KQT member 1 (Homo sapiens), P51787; CHO-K1 KCNQ1, FluxOR thallium flux fluorescence; hits give high values; actives 1.3% (n = 310,000); B-score at 10 µM;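 active = compounds whose thallium flux B-score, printed positive for inhibition, exceeds three library SD while starting fluorescence stays within three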;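 note: channel opened by potassium depolarization with thallium stimulus after 20 min compound exposure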
KCNK3 block: human KCNK3 channel inhibitors, primary screen, CHO cells, FluxOR thallium flux, B-score | FluxOR fluorescence; hits give low values | B-score at 10 µM | actives 0.84% (n = 340,000) | AID 602410, 2012;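 active = B-score under library mean minus 4 SD, starting fluorescence ratio at most library mean plus 5 SD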;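 note: more negative B-score means stronger inhibition of thallium flux through KCNK3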
Numbers without * were called inactive; i = inactive; nt = no result shown. Rows were chosen to be rich in hits. Some 3.8% of all compounds tested hit in one or more screens of this group.

SMILES	KCNQ1 pot	KCNK9 block	hERG protect	Kir21 block	KCNQ1 block	KCNK3 block
Cc1cccc(CN2C(=O)/C(=C\c3ccc(C(=O)NCCN4CCOCC4)cc3)Sc3ccccc32)c1	i	i	-25	-0.39	8*	i
Cc1noc(C)c1CSc1nnc2scc(-c3ccc(Cl)cc3)n12	i	i	-12	-4.4*	i	i
O=C1N/C(=C\c2ccccc2)C(O)=C1C=NCc1ccccc1	i	i	-2	-0.02	i	i
CC[n+]1cccc(-c2nc3ccccc3s2)c1	i	i	-13	0	i	i
O=C(CN1CCCCCC1)Nc1ccccc1F	i	i	-5	0.1	i	i
COc1ccc(-c2cc([C@H]3[C@H]4C=CC[C@@H](C)[C@@H]4C(=O)N3Cc3ccccc3)ccc2F)cc1	i	i	-8	0.01	i	i
O=C(OCCOCCN=C1NS(=O)(=O)c2ccccc21)c1ccccc1	i	i	0	-0.42	i	i
CCN(CC)CCN(C(=O)c1ccc2c(c1)CCCC2)c1nc2ccc(OC)cc2s1	i	i	-29	-0.66	12*	i
Cc1ccc(C2C(C(=O)c3cccs3)=C(O)C(=O)N2CCN2CCOCC2)o1 (stereo not drawn)	i	i	-2	-0.15	i	i
Cc1ccc(NC(=O)c2ccccc2)cc1	i	i	-13	0.1	i	i
COc1ccccc1N1CCN(C(=O)CCCN2C(=O)c3cccc4cccc(c34)C2=O)CC1	i	i	-3	0.99	6*	i
COc1ccc(C)cc1Nc1n[n+](-c2ccccc2)c(-c2ccc(OC)c(OC)c2OC)s1	i	i	-25	-4.9*	11*	i
CC(=O)Nc1ccc2nc(C3CC3)n(Cc3ccc(Cl)cc3)c(=O)c2c1	i	i	-16	0.01	i	i
CCOc1ccc(OCCCCOc2ccccc2C(C)=O)cc1	i	i	-16	0.07	7*	i
O=C(COC(=O)C1CCC(=O)N1)Nc1cccc([N+](=O)[O-])c1 (stereo not drawn)	nt	nt	nt	nt	nt	i
CC(C)COc1cccc(C(=O)Nc2cc(S(=O)(=O)N3CCOCC3)ccc2N2CCCC2)c1	nt	nt	nt	nt	nt	i
Cc1cccc(N2C(=O)CS/C2=N\NC(=O)c2ccc(Br)cc2)c1C	i	i	5.6*	-0.04	i	i
CC(C)NC(=O)c1ccc(CSCc2ccccc2Cl)o1	i	i	-4	-1.5	i	i
Cc1ccccc1-n1nc(C(=O)c2cccs2)cc(-c2nc3ccccc3[nH]2)c1=N	i	i	-17	-0.41	6*	i
CCCOc1ccc(CN(CCC#N)C(=S)NC(=O)c2ccccc2)cc1	14*	i	59*	-0.41	i	i
OCCCNCc1ccc(N(c2ccccc2)c2ccccc2)cc1	i	i	-9	-12*	i	i
CCCN1CCC(=O)N(CCOc2ccccc2)CC1	i	i	-10	-1.9	i	i
COC(=O)Cn1cnc2c(C#N)c3n(c2c1=O)CCCCC3	i	i	-8	1.3	i	i
O=C(NNC(=O)c1ccncc1)Nc1ccc([N+](=O)[O-])cc1	i	i	-3	0.46	7*	i
O=[N+]([O-])c1ccc(-[n+]2ccc3ccccc3c2)c([N+](=O)[O-])c1	i	i	-13	-4.7*	i	i
SMILES	KCNQ1 pot	KCNK9 block	hERG protect	Kir21 block	KCNQ1 block	KCNK3 block
CC(C)CC(=O)/C(=C/c1ccc(N(C)C)cc1)n1cncn1	i	i	-9	-1.6	i	i
CCCN(Cc1ccco1)S(=O)(=O)c1ccc(OC)c(OC)c1	i	i	-12	-4.9*	i	i
CSc1nc2c(cc1C#N)C(=O)CC(C)(C)C2	i	i	-7	0.06	i	i
CC(=O)NCC(=O)NC1(C(=O)NC2CCCC2)CCCCC1	i	i	0	1.9	i	i
Cn1nnc2c(N3CCCCC3)nccc21	i	i	-9	0.23	i	i
Cc1ccccc1NC(=S)Nc1ccccn1	i	i	-4	-0.48	i	i
CCOc1ccccc1NC(=O)NC1CC2CCCC(C1)N2Cc1nnnn1CCc1ccccc1 (stereo not drawn)	i	i	-7	0.37	i	-9.1*
Cc1ccc(C)c(OCCC(=O)OCC(=O)Nc2cc(S(=O)(=O)N3CCCCC3)ccc2C)c1	nt	nt	nt	nt	nt	-10*
COc1ccc(CCn2c(C)nc3ccccc3c2=O)cc1OC	i	i	-19	-1.5	i	i
Cc1[nH]c2ccccc2c1CCN(Cc1cccnc1)C(=S)Nc1cccc(F)c1	i	-7.5*	-26	-1.1	i	i
COc1ccc(CN(C)C(=O)c2cccc(Oc3ccccc3)c2)c(OC)c1OC	i	i	-11	-4.9*	i	i
CC(C)NC1=C(Cl)C(=O)c2ccccc2C1=O	i	i	4.9*	-0.96	i	i
C=CCOc1ccccc1CN(C(=O)CCl)c1ccc2c(c1)OCO2	i	i	-6	-4.2*	i	i
COC(=O)c1c(-c2ccccc2)noc1C	i	i	5.8*	1.3	i	i
O=C(COC(=O)c1ccc(O)cc1O)c1ccc(Cl)cc1	i	i	-16	0.03	i	i
COC(=O)c1cc(-c2ccc(S(=O)(=O)N3CCCC(C)C3)cc2)c(C(F)(F)F)s1 (stereo not drawn)	i	i	-12	0.42	6*	i
CCOc1ccc(OCCOCCN2CCOCC2)cc1	i	i	-4	0.88	i	i
COc1ccc(C(=O)N2CCN(c3nc(C4CC4)nc4sc(C)c(C)c34)CC2)cc1	i	i	-11	0.74	i	i

Screens: PubChem, Johns Hopkins Ion Channel Center
